Values after ≈ are worked out from the molar mass of the structure shown.
Columns and labels:
[1] = test system: Pseudomonas aeruginosa; test: Ratio of MIC for Pseudomonas aeruginosa N092 to MIC for Pseudomonas aeruginosa PAO1; assay type: functional
Method in brief: (§1)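 MICs were measured for PAO1-derived resistance mutants and the parent PAO1 by broth microdilution in cation-adjusted Mueller-Hinton broth (25 mg/liter Ca2+, 12.5 mg/liter Mg2+), inoculum 4×10^5 CFU/ml, in duplicate. MIC was the lowest concentration with complete growth inhibition. The ratio is the mutant MIC divided by the PAO1 MIC.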

[2] = test system: Pseudomonas aeruginosa; test: Antibacterial activity against beta-lactamase and MexA-MexB-OprM-overproducing Pseudomonas aeruginosa N045 by broth microdilution method; assay type: functional
Method in brief: (§2)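 Broth microdilution in cation-adjusted Mueller-Hinton broth (25 mg Ca2+ and 12.5 mg Mg2+ per liter), inoculum 4×10^5 CFU/ml. MIC was the lowest concentration completely inhibiting visible growth in wells. European clinical isolates were tested with S. aureus ATCC 29213 and P. aeruginosa ATCC 27853 as quality controls. PAO1-derived mutants were run in duplicate.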

[3] = test system: Pseudomonas aeruginosa; test: Antibacterial activity against Pseudomonas aeruginosa N092 expressing MexE-MexF-OprN gene and OprD mutant gene and harboring nfxC mutant gene by broth microdilution method
[4] = test system: Pseudomonas aeruginosa; test: Ratio of MIC for Pseudomonas aeruginosa N041 to MIC for Pseudomonas aeruginosa PAO1; assay type: functional; method in brief: as §1
[5] = test system: Pseudomonas aeruginosa; test: Ratio of MIC for Pseudomonas aeruginosa COR6 to MIC for Pseudomonas aeruginosa PAO1; assay type: functional; method in brief: as §1
[6] = test system: Pseudomonas aeruginosa; test: Antibacterial activity against MexA-MexB-OprM-overproducing Pseudomonas aeruginosa OCR1 by broth microdilution method; assay type: functional
Method in brief: (§3)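 Standard broth microdilution in cation-adjusted Mueller-Hinton broth (25 mg Ca2+ and 12.5 mg Mg2+ per liter), inoculum 4×10^5 CFU/ml, against P. aeruginosa PAO1 or its laboratory mutants with defined resistance mechanisms. MIC was the lowest concentration completely inhibiting […] growth in wells. Determinations were done in duplicate.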

[7] = test system: Pseudomonas aeruginosa; test: Antibacterial activity against MexA-MexB-OprM-overproducing and OprD-deficient Pseudomonas aeruginosa N041 by broth microdilution method; assay type: functional; method in brief: as §3
[8] = test system: Pseudomonas aeruginosa; test: Antibacterial activity against Pseudomonas aeruginosa COR6 expressing MexC-MexD-OprJ gene by broth microdilution method; assay type: functional; method in brief: as §3
[9] = test system: Pseudomonas aeruginosa; test: Antibacterial activity against beta-lactamase-overproducing and OprD-deficient Pseudomonas aeruginosa N044 by broth microdilution method; assay type: functional; method in brief: as §3
[10] = test system: Pseudomonas aeruginosa; test: Antibacterial activity against OprD-deficient Pseudomonas aeruginosa MR08 by broth microdilution method; assay type: functional; method in brief: as §3
[11] = test system: Pseudomonas aeruginosa; test: Antibacterial activity against beta-lactamase-overproducing Pseudomonas aeruginosa N043 by broth microdilution method; assay type: functional; method in brief: as §3
[12] = test system: Pseudomonas aeruginosa; test: Antibacterial activity against Pseudomonas aeruginosa N091 by broth microdilution method; assay type: functional; method in brief: as §3
[13] = test system: Pseudomonas aeruginosa; test: Ratio of MIC for Pseudomonas aeruginosa OCR1 to MIC for Pseudomonas aeruginosa PAO1; assay type: functional; method in brief: as §1
[14] = test system: Pseudomonas aeruginosa; test: Ratio of MIC for Pseudomonas aeruginosa MR08 to MIC for Pseudomonas aeruginosa PAO1; assay type: functional; method in brief: as §1
[15] = test system: Pseudomonas aeruginosa; test: Ratio of MIC for Pseudomonas aeruginosa N043 to MIC for Pseudomonas aeruginosa PAO1; assay type: functional; method in brief: as §1
[16] = test system: Pseudomonas aeruginosa; test: Antibacterial activity against Pseudomonas aeruginosa PAO1 by broth microdilution method; assay type: functional; method in brief: as §3
[17] = test system: Pseudomonas aeruginosa; test: Ratio of MIC for Pseudomonas aeruginosa N045 to MIC for Pseudomonas aeruginosa PAO1; assay type: functional; method in brief: as §1
[18] = test system: Pseudomonas aeruginosa; test: Ratio of MIC for Pseudomonas aeruginosa N044 to MIC for Pseudomonas aeruginosa PAO1; assay type: functional; method in brief: as §1
[19] = test system: Pseudomonas aeruginosa; test: Antibacterial activity against imipenem-resistant Pseudomonas aeruginosa clinical isolates by broth microdilution method; assay type: functional
Method in brief: (§4)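 Standard broth microdilution in cation-adjusted Mueller-Hinton broth (25 mg Ca2+ and 12.5 mg Mg2+ per liter), inoculum 4×10^5 CFU/ml. MIC is the lowest concentration completely inhibiting […] growth in wells. […] P. aeruginosa ATCC 27853 serves as QC strain.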

[20] = test system: Staphylococcus aureus; test: Antibacterial activity against methicillin-resistant Staphylococcus aureus by broth microdilution method; assay type: functional
Method in brief: (§5)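 Standard broth microdilution in cation-adjusted Mueller-Hinton broth (25 mg Ca2+ and 12.5 mg Mg2+ per liter), inoculum 4×10^5 CFU/ml. Isolates were 60 German MRSA clinical strains, and penicillinase-plasmid-cured MRSA 123-1 and 12386-1. QC strain was S. aureus ATCC 29213.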

[21] = test system: Staphylococcus aureus; test: Antibacterial activity against methicillin-resistant Staphylococcus aureus 123-1 expressing PBP 2a by broth microdilution method; assay type: functional; method in brief: as §5
[22] = target: T1, MecA (Staphylococcus aureus, UniProt Q7DHH4); test: Binding affinity to PBP2a in methicillin-resistant Staphylococcus aureus 12386-1 by [14C]benzylpenicillin labelled competitive assay
T1 sequence (Q7DHH4 whole entry): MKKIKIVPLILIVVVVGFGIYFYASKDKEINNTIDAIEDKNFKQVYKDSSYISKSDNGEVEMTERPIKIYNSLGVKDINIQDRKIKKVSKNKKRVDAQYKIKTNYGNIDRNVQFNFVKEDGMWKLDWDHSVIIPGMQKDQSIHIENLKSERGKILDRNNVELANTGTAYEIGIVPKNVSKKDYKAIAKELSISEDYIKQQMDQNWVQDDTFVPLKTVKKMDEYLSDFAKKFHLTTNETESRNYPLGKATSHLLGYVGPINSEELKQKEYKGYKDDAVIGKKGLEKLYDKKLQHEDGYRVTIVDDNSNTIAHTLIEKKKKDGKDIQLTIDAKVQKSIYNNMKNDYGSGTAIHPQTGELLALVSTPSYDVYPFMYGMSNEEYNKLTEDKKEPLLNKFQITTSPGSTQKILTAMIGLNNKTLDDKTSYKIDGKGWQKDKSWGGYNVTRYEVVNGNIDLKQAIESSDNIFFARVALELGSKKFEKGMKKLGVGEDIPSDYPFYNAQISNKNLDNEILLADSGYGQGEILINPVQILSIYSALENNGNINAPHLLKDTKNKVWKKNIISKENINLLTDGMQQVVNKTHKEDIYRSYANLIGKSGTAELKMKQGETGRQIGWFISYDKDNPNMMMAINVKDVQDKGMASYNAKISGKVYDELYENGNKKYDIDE
Method in brief: (§6)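 Competition against [14C]benzylpenicillin. Membranes came from penicillinase-plasmid-cured MRSA lysed with lysostaphin (100 μg/ml), DNase (1 μg/ml) and sonication in 50 mM sodium phosphate, 10 mM MgCl2, pH 7.0. They were collected at 5,000 × g for 10 min, then 100,000 × g for 60 min, at final 8 mg/ml protein. Compound was added for 30 min, then label for 30 min, at 37°C. IC50 for 50% label-binding inhibition to PBP 2a was read by imaging analyzer.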

[23] = test system: Staphylococcus aureus; test: Antibacterial activity against methicillin-resistant Staphylococcus aureus 12386-1 expressing PBP 2a by broth microdilution method; assay type: functional; method in brief: as §5
[24] = target: T1, MecA; test: Binding affinity to PBP2a in methicillin-resistant Staphylococcus aureus 123-1 by [14C]benzylpenicillin labelled competitive assay; method in brief: as §6
[25] = test system: Pseudomonas aeruginosa; test: Antibacterial activity against Pseudomonas aeruginosa clinical isolates by broth microdilution method; assay type: functional; method in brief: as §2
[26] = test system: Pseudomonas aeruginosa; test: Antibacterial activity against meropenem-resistant Pseudomonas aeruginosa clinical isolates by broth microdilution method; assay type: functional; method in brief: as §4

Row | Compound | Ratio [1] | MIC [2] [µg/mL] | MIC [3] [µg/mL] | Ratio [4] | Ratio [5] | MIC [6] [µg/mL] | MIC [7] [µg/mL] | MIC [8] [µg/mL] | MIC [9] [µg/mL] | MIC [10] [µg/mL] | MIC [11] [µg/mL] | MIC [12] [µg/mL] | Ratio [13] | Ratio [14] | Ratio [15] | MIC [16] [µg/mL] | Ratio [17] | Ratio [18] | MIC50 [20] [µg/mL] | MIC90 [20] [µg/mL] | other results
1 | NCC[C@H](O)C(=O)N[C@@H]1C[C@H](N)[C@@H](O[C@H]2O[C@H](CN)[C@@H](O)[C@H](O)[C@H]2O)[C@H](O)[C@H]1O[C@H]1O[C@H](CO)[C@@H](O)[C@H](N)[C@H]1O [AMIKACIN] | 0.5 | 8 (≈ 13.7 µM) | 2 (≈ 3.42 µM) | 1 | 0.125 | 4 (≈ 6.83 µM) | 4 (≈ 6.83 µM) | 0.5 (≈ 0.854 µM) | 8 (≈ 13.7 µM) | 4 (≈ 6.83 µM) | 8 (≈ 13.7 µM) | 4 (≈ 6.83 µM) | 1 | 1 | 2 | 4 (≈ 6.83 µM) | 2 | 2 |  |  | 
2 | CC(C)(O/N=C(\C(=O)N[C@@H]1C(=O)N2C(C(=O)[O-])=C(C[n+]3ccccc3)CS[C@H]12)c1csc(N)n1)C(=O)O [CEFTAZIDIME] | 0.5 | 128 (≈ 234 µM) | 1 (≈ 1.83 µM) | 4 | 0.5 | 8 (≈ 14.6 µM) | 8 (≈ 14.6 µM) | 1 (≈ 1.83 µM) | 128 (≈ 234 µM) | 2 (≈ 3.66 µM) | 128 (≈ 234 µM) | 2 (≈ 3.66 µM) | 4 | 1 | 64 | 2 (≈ 3.66 µM) | 64 | 64 |  |  | 
3 | C[C@@H](O)[C@H]1C(=O)N2C(C(=O)O)=C(SCCNC=N)C[C@H]12 [IMIPENEM ANHYDROUS] |  | 1 (≈ 3.34 µM) | 4 (≈ 13.4 µM) |  |  | 1 (≈ 3.34 µM) | 8 (≈ 26.7 µM) | 0.5 (≈ 1.67 µM) | 32 (≈ 107 µM) | 16 (≈ 53.4 µM) | 1 (≈ 3.34 µM) | 1 (≈ 3.34 µM) |  |  |  | 1 (≈ 3.34 µM) |  |  | 4 (≈ 13.4 µM) | > 32 | MIC [19]: ≥ 16 µg/mL; MIC [21]: 32 µg/mL (≈ 107 µM); IC50 [22]: 254 µM; MIC [23]: 16 µg/mL (≈ 53.4 µM); IC50 [24]: 568 µM; MIC50 [25]: 2 µg/mL (≈ 6.68 µM); MIC90 [25]: 32 µg/mL (≈ 107 µM)
4 | C[C@H]1COc2c(N3CCN(C)CC3)c(F)cc3c(=O)c(C(=O)O)cn1c23.C[C@H]1COc2c(N3CCN(C)CC3)c(F)cc3c(=O)c(C(=O)O)cn1c23.O [LEVOFLOXACIN] |  |  | 8 |  |  |  |  | 8 | 0.25 | 0.5 | 0.25 | 0.5 |  |  |  | 0.5 |  |  |  |  | 
5 | C[C@@H](O)[C@H]1C(=O)N2C(C(=O)O)=C(S[C@@H]3CN[C@H](C(=O)N(C)C)C3)[C@H](C)[C@H]12 [MEROPENEM] | 2 | 2 (≈ 5.22 µM) | 1 (≈ 2.61 µM) | 32 | 1 | 2 (≈ 5.22 µM) | 16 (≈ 41.7 µM) | 0.5 (≈ 1.3 µM) | 16 (≈ 41.7 µM) | 4 (≈ 10.4 µM) | 1 (≈ 2.61 µM) | 0.5 (≈ 1.3 µM) | 4 | 8 | 2 | 0.5 (≈ 1.3 µM) | 4 | 32 | 8 (≈ 20.9 µM) | 32 (≈ 83.4 µM) | MIC [26]: ≥ 16 µg/mL; MIC [21]: 32 µg/mL (≈ 83.4 µM); IC50 [22]: 138 µM; MIC [23]: 16 µg/mL (≈ 41.7 µM); IC50 [24]: 339 µM; MIC50 [25]: 1 µg/mL (≈ 2.61 µM); MIC90 [25]: 16 µg/mL (≈ 41.7 µM)
6 | C[C@@H](O)[C@H]1C(=O)N2C(C(=O)O)=C(S[C@H]3C[C@@H](C(=O)N4CC[C@H](NC(=O)CNC(=N)N)C4)N(C)C3)[C@H](C)[C@H]12 [TOMOPENEM] | 2 | 1 (≈ 1.86 µM) | 0.5 (≈ 0.93 µM) | 8 | 1 | 0.5 (≈ 0.93 µM) | 2 (≈ 3.72 µM) | 0.25 (≈ 0.465 µM) | 8 (≈ 14.9 µM) | 1 (≈ 1.86 µM) | 0.5 (≈ 0.93 µM) | 0.25 (≈ 0.465 µM) | 2 | 4 | 2 | 0.25 (≈ 0.465 µM) | 4 | 32 | 4 (≈ 7.44 µM) | 8 (≈ 14.9 µM) | MIC [21]: 8 µg/mL (≈ 14.9 µM); IC50 [22]: 5.39 µM; MIC [23]: 8 µg/mL (≈ 14.9 µM); IC50 [24]: 9.86 µM; MIC50 [25]: 0.5 µg/mL (≈ 0.93 µM); MIC90 [25]: 4 µg/mL (≈ 7.44 µM)

From ChEMBL document CHEMBL1275475, “Potent in vitro activity of tomopenem (CS-023) against methicillin-resistant Staphylococcus aureus and Pseudomonas aeruginosa” (Antimicrob Agents Chemother, 2008)
